# NOD2 RIPK2 PPI: NOD2-RIPK2 protein interaction inhibition; 0.38% of 360,000 active; CHO BLA complementation NOD2-RIPK2, CCF4 ratio; inhibition, % at 4.98 µM; in the data active means inhibition above about 21%;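 further: 0% = vehicle only and 100% = reference blocker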
# TLR9-MyD88 inh: inhibitors of human TLR9-MyD88 binding; 0.21% of 340,000 active; CHO BLA complementation TLR9-MyD88, CCF4 FRET ratio; inhibition, % at 4.98 µM;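 active means inhibition above the mean over all tested compounds plus 3 SD, cut at about 21% in these data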;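 further: 0% = DMSO only wells and 100% = clavulanate BLA inhibitor control wells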
# TLR4-MyD88 BLA: inhibitors of human TLR4-MyD88 binding | inhibition, % at 8.4 µM | HeLa CL3-4 TLR4/MyD88 BLA complementation, FRET ratio | 0.18% of 200,000 active; in the data active means inhibition above about 25%;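 further: 0% = vehicle and 100% = reference inhibitor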
# CHOP inhibitor: inhibitors of CHOP induction in ER stress response | 3.8% of 220,000 active | inhibition, % at 10 µM | AID 2732 | CHO-K1 CHOP-promoter luciferase, tunicamycin-induced, 15-18 h;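 active means compounds that reduced the stress-induced luciferase reporter signal by more than about 70% of percent inhibition, limit read from the data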;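 further: 0% = tunicamycin plus vehicle and 100% = wells without tunicamycin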
# XBP1 UPR activ: adaptive UPR (XBP1) activation. CHO-XBP1 luciferase reporter, IRE1-XBP1 UPR activation, luminescence; percent of tunicamycin response, DMSO as zero. activation, % at 20 µM. 0.33% of 330,000 active;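 active means versus positive control, 20 µM dose yields 30% or more activation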;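 further: 100% = tunicamycin at 10 µg/mL and 0% = DMSO only wells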
#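 Assay system: CHO-XBP1 luciferase reporter cells; Schedule: 6 h treatment, 37 °C; Detection: glow luminescence from Steady-Glo reagent; Benchmarks: high control tunicamycin 10 µg/mL final, low control DMSO vehicle only.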
# CHOP UPR activ: activators of apoptotic arm of unfolded protein response (CHOP); activation, % at 10 µM; CHO-CHOP luciferase reporter, UPR activation, luminescence; percent of tunicamycin response over DMSO baseline; AID 449763; 0.34% of 330,000 active;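 active means at 10 µM dose, activation of 40% or more, normalized to positive control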;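 further: 100% = tunicamycin at 10 µg/mL and 0% = DMSO alone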
#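 assay system = CHO CHOP reporter cells | amount = 500 CHO-CHOP cells per well | buffer or medium = F12 with 10% FBS | incubation = 16-18 h cell attachment, then 6 h compound exposure, 37 °C | detection = luminescence read with Steady-Glo | read-out = percent activation relative to tunicamycin control | controls = tunicamycin high control, DMSO low control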
# CHOP inh conf: confirmation of CHOP induction inhibitors; inhibition, % at 10 µM; 45% of 2,100 active; CHO-CHOP promoter luciferase reporter, tunicamycin-induced, luminescence; AID 504437; shares compounds with CHOP inhibitor;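 active means mean of three repeat readings of reporter signal inhibition above a set limit, cut at about 70% in these data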;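 further: 0% = tunicamycin plus vehicle and 100% = wells lacking tunicamycin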
# The depositor's hits bear a star; . = no result shown. Shown is part of a subset that was picked to be rich in hits.
SMILES,NOD2 RIPK2 PPI,TLR9-MyD88 inh,TLR4-MyD88 BLA,CHOP inhibitor,XBP1 UPR activ,CHOP UPR activ,CHOP inh conf
Cc1ccc(NC(=O)c2ccc(Nc3c([N+](=O)[O-])cc([N+](=O)[O-])cc3[N+](=O)[O-])cc2)cc1,7,-2,-2,104*,-5,-6,108*
COc1ccc(C2=NN(C(=O)c3ccco3)C(c3cc4ccccc4nc3Cl)C2)cc1 (centres undefined),.,.,.,103*,16,3,71*
COc1cc(N=c2ssnc2Cl)cc(OC)c1,-17,0,-26,106*,0,3,20
O=C(CCc1ccccc1)NC(=S)Nc1cccc(C(=O)O)c1,-3,5,.,.,-10,-4,.
CCCCc1c(C)nn(-c2nnc3c4ccccc4n(CC)c3n2)c1C,3,12,9,105*,29,3,99*
COc1ccc(C(c2nnnn2C2CCCCC2)N2CCN(C/C=C/c3ccccc3)CC2)cc1 (centres undefined),-3,.,.,.,.,.,.
O=C(/C=C/Nc1ccc(S(=O)(=O)Nc2ncccn2)cc1)c1ccc(Cl)c(Cl)c1,1,-1,11,102*,-1,1,5
CC1=NN(c2ccccc2)C(=O)/C1=C\C=C\c1ccccc1,-15,.,.,-19,-1,3,.
COc1cccc(NC(=S)N2CCN(S(=O)(=O)c3ccccc3)CC2)c1,-6,-1,.,.,-4,0,.
CC1=C(C)/C(=N\OC(=O)/C=C/c2ccccc2)C=CC1=O,2,-6,-2,104*,-9,2,-143
Cc1cc(C)cc(OC2CCCCC2NS(=O)(=O)c2ccccc2)c1 (centres undefined),4,-13,3,99*,0,-1,70*
O=c1c2c([N+](=O)[O-])cc([N+](=O)[O-])cc2sn1-c1ccc(Br)cc1,-3,4,-19,97*,-1,2,12
CCCCCCn1c(N2CCC(C)CC2)nc2c1c(=O)[nH]c(=O)n2C,-13,-17,-4,100*,9,-1,105*
Cc1ccc(NC(=S)N2CCSC2c2cccs2)cc1 (centres undefined),7,14,-6,-2,-2,3,.
Cn1c(=O)[nH]c(=O)c2[nH]c(N(Cc3ccccc3)Cc3ccccc3)nc21,15,4,19,111*,-2,4,114*
CN1CCN(c2ccc(-c3ccc4ccccc4n3)cc2)CC1,-10,1,7,102*,.,.,120*
CC(C)c1ccccc1NC(=O)COc1ccc(C(=O)NCCc2ccccc2)cc1,11,5,2,107*,-1,-1,31
CCSc1nnc(NC(=O)C2CC2c2ccccc2)s1 (centres undefined),5,-5,11,102*,-1,3,-64
CC1C/C(=C/c2ccccn2)C(=O)/C(=C/c2ccccn2)C1 (centres undefined),16,8,8,108*,-6,14,113*
CC1=CN2C(=N)/C(=C/c3ccc([N+](=O)[O-])o3)C(=O)N=C2S1,3,-1,6,107*,.,.,29
O=C1c2c(O)cc(O)cc2OC(c2ccc(O)c(O)c2)C1O (centres undefined),.,.,.,-10,.,.,.
Cc1ccc(Cl)cc1NC(=S)N1CCC(c2ccccc2)C1 (centres undefined),-5,-4,-6,8,-4,1,.
CCOC(=O)c1ccc(Nc2ccc(-c3ccc(OC)c(OC)c3)nn2)cc1,5,3,9,102*,7,3,13
CC1(C)CC(=O)C(C2C3=C(CC(C)(C)CC3=O)Oc3c(Br)cc(Br)cc32)=C(O)C1 (centres undefined),-7,0,.,.,-1,0,.
CC1=C/C(=N\OS(=O)(=O)c2ccccc2)C(C(C)C)=CC1=O,16,-6,9,55,.,.,.
SMILES,NOD2 RIPK2 PPI,TLR9-MyD88 inh,TLR4-MyD88 BLA,CHOP inhibitor,XBP1 UPR activ,CHOP UPR activ,CHOP inh conf
CN1CCN(S(=O)(=O)c2ccc(Cl)s2)CC1,-10,-1,.,.,-3,1,.
N=C1S/C(=C\c2cn[nH]c2-c2ccc(F)cc2)C(=O)N1c1ccccc1F,-8,-8,1,103*,-1,6,43
CC1(C)CC(=O)C=C(NCc2ccccc2)C1,5,-3,8,8,-3,0,.
O=C1c2ccccc2-c2onc3ccc(Oc4ccccc4)c1c23,9,19,-6,106*,-10,-2,84*
CCn1cc(C(=O)OCC(=O)N(C)C2CCS(=O)(=O)C2)c(=O)c2ccc(C)nc21 (centres undefined),4,3,-7,-30,6,-2,.
COc1ccc(Br)cc1/C=N/NC(=O)c1ccc(COc2ccc3c(c2)CCC3)o1,-1,-4,-9,45,-2,5,.
COc1ccc(N/N=C(\C=N\O)C(=O)c2ccc(OC)cc2)cc1,-5,14,2,.,24,-1,73*
OCCCNc1cc(-c2ccnc(Nc3cccc(Cl)c3)n2)ccn1,4,-7,.,103*,-5,2,107*
Cc1ccc(C2=NNC(c3ccc(Cl)cc3)=Nc3ccccc32)o1,-19,8,1,28,-1,2,.
CCc1nc2ccc(C(=O)NCc3cccs3)cn2c1N(CC)CCN(C)C,-1,.,.,.,.,.,.
Cc1nn(-c2ccccc2)c(/N=C/c2ccc(O)cc2)c1-c1ccccc1,-7,-9,-8,104*,4,6,28
COc1cccc(OCC(O)CN2CCN(c3ccc(F)cc3)CC2)c1 (centres undefined),-6,-13,.,.,-1,-1,.
C=CCn1c(=O)[nH]c2cc(C(=O)N3CCN(c4cc(C)ccc4C)CC3)ccc2c1=O,-2,-1,-11,97*,1,-3,63
Cc1c(-c2nc(N)nc(Nc3ccc(F)cc3)n2)oc2ccccc12,3,-7,20,106*,7,5,40
O=C(CSc1ccc2nnc(-c3cccc(F)c3)n2n1)N1CCCc2ccccc21,-2,1,-5,105*,1,0,33
Cc1cc(NCCCN)nc(-c2ccccc2O)n1,3,-4,8,101*,-1,-2,-10
CC(C)(C)c1ccc(S(=O)(=O)NCC(=O)Nc2sc3c(c2C(N)=O)CCCC3)cc1,-7,6,0,107*,-1,2,92*
COc1ccc(S(=O)(=O)NC(CC(C)C)C(=O)NC(C)c2cccs2)cc1 (centres undefined),-4,0,.,.,0,-1,.
Cc1cc(C(F)(F)F)c2c(=O)[nH]c(=O)n(Cc3ccccc3)c2n1,-11,-6,-2,39,2,1,.
NC(=S)N/N=C1\CCOc2ccc(F)cc21,-4,-1,.,22,-2,0,.

# Screens (PubChem)
